Test [1] addresses Genome polyprotein (West Nile virus) (UniProt P06935). As to the kind of experiment: Inhibition of C-terminal His6-tagged West Nile virus NS2B (52 to 96 residues)-G4SG4-NS3 (1 to 184 residues) expressed in Escherichia coli BL21(DE3) cells at <50 uM using Boc-Gly-Lys-Arg-AMC33 as substrate measured for 600 secs by fluorescence based assay.
In test [2] the target is Nonstructural protein 3 (Zika virus) (UniProt A0A024AXB9). In words: Inhibition of Zika virus NS2B-NS3 protease at <50 uM using Bz-Nle-Lys-Lys-Arg-AMC as substrate preincubated for 10 mins followed by substrate addition and measured for 70 secs by fluorophotometric analysis.
The next test has as its target Nonstructural protein 3 (Zika virus, UniProt A0A024AXB9). As to the kind of experiment: Inhibition of Zika virus NS2B-NS3 protease using Bz-Nle-Lys-Lys-Arg-AMC as substrate preincubated for 10 mins followed by substrate addition and measured for 70 secs by fluorophotometric analysis. The method in brief:
(§1)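 Ki values were obtained by fluorescence-based protease assays, only for ligands below the 50 μM inhibition cutoff. The commercially available racemic mixtures were tested.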

Another test addresses Genome polyprotein (West Nile virus, UniProt P06935). In words: Inhibition of C-terminal His6-tagged West Nile virus NS2B (52 to 96 residues)-G4SG4-NS3 (1 to 184 residues) expressed in Escherichia coli BL21(DE3) cells using Boc-Gly-Lys-Arg-AMC33 as substrate measured for 600 secs by fluorescence based assay. The gist of the method:
as §1

In a further test the test system is dengue virus type 2. In words: Inhibition of N-terminal His6-tagged DENV2 NS2B-NS3 protease at<50 uM using Boc-Gly-Lys-Arg-AMC33 as substrate measured for 600 secs by fluorescence based assay.
Test [3] in a line: Inhibition of N-terminal His6-tagged DENV2 NS2B-NS3 protease using Boc-Gly-Lys-Arg-AMC33 as substrate measured for 600 secs by fluorescence based assay. Further details: species or system dengue virus type 2. The gist of the method: as §1

Two compounds from ChEMBL document CHEMBL4602711, “Catching a Moving Target: Comparative Modeling of Flaviviral NS2B-NS3 Reveals Small Molecule Zika Protease Inhibitors” (ACS Med Chem Lett, 2020) can be followed below.

The source made the active and inactive calls.

Nonstructural protein 3 (Zika virus), sequence (A0A024AXB9 as listed by the source): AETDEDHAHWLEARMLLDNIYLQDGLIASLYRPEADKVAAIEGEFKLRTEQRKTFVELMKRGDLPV
Nonstructural protein 3, sequence (A0A024AXB9 whole entry): as the sequence (A0A024AXB9 as listed by the source) above
Genome polyprotein (West Nile virus), sequence (P06935 whole entry, the tested form may be a part): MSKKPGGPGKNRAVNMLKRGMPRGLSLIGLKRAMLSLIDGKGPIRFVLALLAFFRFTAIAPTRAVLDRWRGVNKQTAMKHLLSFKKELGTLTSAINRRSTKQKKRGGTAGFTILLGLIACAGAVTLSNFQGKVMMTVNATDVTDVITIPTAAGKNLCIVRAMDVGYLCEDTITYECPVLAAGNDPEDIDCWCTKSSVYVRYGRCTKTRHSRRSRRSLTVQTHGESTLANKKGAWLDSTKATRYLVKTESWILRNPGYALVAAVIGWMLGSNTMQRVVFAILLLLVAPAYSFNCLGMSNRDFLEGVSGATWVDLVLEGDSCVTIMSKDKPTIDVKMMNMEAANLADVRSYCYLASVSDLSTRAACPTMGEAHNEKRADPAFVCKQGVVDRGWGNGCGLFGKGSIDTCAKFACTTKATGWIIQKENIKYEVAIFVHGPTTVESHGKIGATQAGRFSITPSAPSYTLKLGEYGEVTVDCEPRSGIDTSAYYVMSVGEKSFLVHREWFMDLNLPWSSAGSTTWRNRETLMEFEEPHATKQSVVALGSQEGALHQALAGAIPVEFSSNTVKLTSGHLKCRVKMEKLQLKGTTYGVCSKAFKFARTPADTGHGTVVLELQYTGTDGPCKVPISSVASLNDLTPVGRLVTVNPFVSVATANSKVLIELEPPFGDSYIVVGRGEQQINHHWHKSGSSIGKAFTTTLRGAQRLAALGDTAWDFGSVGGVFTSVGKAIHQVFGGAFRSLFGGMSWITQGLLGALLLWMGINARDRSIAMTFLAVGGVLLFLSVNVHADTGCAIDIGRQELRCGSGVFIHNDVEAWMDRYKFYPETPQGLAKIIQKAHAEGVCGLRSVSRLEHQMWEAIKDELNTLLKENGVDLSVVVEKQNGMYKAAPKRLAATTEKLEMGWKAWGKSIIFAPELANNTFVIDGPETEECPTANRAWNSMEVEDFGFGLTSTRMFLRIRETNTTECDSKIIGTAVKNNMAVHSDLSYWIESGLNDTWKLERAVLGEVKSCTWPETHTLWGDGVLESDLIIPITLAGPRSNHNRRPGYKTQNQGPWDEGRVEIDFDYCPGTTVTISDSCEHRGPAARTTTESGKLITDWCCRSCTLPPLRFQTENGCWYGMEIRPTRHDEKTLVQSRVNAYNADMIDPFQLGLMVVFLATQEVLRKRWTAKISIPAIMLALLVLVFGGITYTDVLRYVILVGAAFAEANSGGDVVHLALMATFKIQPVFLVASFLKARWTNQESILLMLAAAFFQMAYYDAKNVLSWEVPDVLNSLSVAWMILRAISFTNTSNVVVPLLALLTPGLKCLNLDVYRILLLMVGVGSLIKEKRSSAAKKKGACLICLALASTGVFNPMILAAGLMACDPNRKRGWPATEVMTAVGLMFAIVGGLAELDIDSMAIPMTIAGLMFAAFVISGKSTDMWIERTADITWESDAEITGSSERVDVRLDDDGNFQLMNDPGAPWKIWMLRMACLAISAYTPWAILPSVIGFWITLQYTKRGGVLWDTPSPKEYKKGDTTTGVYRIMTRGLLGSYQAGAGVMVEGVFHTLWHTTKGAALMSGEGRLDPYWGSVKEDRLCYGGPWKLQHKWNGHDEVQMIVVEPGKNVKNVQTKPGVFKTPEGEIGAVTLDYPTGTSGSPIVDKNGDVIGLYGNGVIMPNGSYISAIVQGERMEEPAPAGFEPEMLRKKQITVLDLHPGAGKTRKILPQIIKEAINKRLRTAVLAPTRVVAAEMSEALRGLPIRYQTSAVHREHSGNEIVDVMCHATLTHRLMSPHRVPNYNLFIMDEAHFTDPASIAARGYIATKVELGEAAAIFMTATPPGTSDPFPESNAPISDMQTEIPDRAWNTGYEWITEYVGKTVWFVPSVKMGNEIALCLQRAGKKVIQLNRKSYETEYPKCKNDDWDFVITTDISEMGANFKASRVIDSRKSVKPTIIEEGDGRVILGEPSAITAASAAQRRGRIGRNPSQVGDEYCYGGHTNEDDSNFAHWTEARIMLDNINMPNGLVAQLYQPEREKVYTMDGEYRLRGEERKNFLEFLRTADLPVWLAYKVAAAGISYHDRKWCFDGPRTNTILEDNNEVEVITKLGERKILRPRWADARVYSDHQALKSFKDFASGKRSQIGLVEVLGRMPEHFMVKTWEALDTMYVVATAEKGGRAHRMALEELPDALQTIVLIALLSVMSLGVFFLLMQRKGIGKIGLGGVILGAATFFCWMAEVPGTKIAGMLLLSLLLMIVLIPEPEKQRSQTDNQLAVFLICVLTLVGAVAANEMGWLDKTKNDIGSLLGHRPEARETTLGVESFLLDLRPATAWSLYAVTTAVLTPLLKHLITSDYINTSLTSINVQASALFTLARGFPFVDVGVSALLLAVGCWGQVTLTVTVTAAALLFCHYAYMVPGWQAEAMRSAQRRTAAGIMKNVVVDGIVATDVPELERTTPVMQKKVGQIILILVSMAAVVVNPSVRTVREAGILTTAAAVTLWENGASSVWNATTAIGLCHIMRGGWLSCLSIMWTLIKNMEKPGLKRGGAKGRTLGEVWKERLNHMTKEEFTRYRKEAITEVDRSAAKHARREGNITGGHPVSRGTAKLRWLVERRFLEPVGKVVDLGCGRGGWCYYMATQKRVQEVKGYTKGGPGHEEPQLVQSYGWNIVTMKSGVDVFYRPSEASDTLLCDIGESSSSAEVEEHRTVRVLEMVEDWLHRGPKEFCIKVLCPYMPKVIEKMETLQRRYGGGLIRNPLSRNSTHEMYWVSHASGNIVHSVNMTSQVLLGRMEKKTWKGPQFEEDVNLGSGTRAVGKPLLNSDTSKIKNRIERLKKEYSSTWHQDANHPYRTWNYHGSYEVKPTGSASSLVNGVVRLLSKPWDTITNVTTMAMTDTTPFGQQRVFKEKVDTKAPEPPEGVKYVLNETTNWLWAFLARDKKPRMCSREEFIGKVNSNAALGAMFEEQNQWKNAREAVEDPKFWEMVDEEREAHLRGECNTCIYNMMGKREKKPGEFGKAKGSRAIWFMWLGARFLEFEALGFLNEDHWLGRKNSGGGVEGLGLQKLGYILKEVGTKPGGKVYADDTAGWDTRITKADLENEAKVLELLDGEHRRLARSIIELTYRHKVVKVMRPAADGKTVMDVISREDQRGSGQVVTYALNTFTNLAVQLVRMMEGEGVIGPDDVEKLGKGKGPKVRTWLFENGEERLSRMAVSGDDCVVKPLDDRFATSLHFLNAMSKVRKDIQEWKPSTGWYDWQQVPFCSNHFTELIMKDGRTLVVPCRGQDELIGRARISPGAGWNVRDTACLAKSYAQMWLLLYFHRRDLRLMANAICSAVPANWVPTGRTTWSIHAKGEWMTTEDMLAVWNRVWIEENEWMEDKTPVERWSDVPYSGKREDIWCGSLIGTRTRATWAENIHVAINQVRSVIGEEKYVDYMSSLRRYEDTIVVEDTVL
Genome polyprotein, sequence (P06935 1371-1501 limits assumed): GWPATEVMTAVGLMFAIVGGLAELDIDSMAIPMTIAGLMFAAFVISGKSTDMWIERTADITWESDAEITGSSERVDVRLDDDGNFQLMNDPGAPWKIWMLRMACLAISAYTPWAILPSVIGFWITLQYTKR
Genome polyprotein, sequence (P06935 1502-2120 limits assumed): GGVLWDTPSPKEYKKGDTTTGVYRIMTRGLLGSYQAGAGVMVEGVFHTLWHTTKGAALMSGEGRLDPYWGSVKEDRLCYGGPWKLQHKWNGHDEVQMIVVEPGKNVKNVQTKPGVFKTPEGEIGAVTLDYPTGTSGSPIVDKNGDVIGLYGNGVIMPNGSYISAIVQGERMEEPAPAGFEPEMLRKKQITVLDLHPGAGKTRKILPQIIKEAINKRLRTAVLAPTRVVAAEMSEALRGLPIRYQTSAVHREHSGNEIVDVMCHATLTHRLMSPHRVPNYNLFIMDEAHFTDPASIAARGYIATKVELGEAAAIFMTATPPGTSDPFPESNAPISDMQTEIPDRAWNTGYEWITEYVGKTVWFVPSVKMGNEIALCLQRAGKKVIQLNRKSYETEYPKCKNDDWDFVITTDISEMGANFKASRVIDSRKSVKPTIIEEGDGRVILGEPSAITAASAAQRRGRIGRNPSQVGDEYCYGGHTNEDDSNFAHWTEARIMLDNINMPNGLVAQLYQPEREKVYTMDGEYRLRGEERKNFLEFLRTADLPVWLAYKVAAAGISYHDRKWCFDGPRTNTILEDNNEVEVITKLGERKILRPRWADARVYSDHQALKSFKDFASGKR

Regarding `COc1cc(CN2CC(O)C2)ccc1OCC(O)CN1CCC(O)CC1` (stereo not given), the inhibition entry in test [1] and in test [2] was “Active” throughout. For the same compound, the Ki worked out at 11.5 µM on Nonstructural protein 3 and 7.4 µM at Genome polyprotein.

In the case of `Cc1ccc(C(=O)NCC(O)CN2CCCC2)cc1OCCN` (stereo not given), the inhibition entry (in test [1]; in test [2]; with dengue virus type 2) was “Active” throughout. The Ki in test [3] was determined as 0.09 µM; on Nonstructural protein 3, 2.3 µM; at Genome polyprotein, 25.5 µM.
